Kir21 block = inhibitors of mouse Kir2.1 inward-rectifier potassium channel. P35561. HEK293-Kir2.1, FluxOR thallium flux fluorescence; hits give low values. B-score at 10 µM. 310,000 compounds, 0.85% hits;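 active = fluorescence ratio B-score at or below minus 3 SD of library scores, with starting-brightness B-score within 2 SD, cut at about -4.2 in these data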;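 also: channel flux triggered by added potassium and thallium sulfate stimulus; B-score of peak minus minimum fluorescence over baseline after thallium stimulus; more negative B-score means stronger Kir2.1 block with less thallium influx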
KCNQ1 act = human KCNQ1 channel potentiation or activation. AID 2648. 310,000 compounds, 0.35% hits. CHO-K1 KCNQ1, thallium flux FluxOR fluorescence; hits give high values. B-score at 10 µM. P51787;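 active = fluorescence ratio B-score, a plate-corrected score, at least three library SD, with initial intensity B-score within 5 SD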
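Doses: Single concentration per compound, DMSO matched to controls | Test system: KCNQ1-transfected CHO-K1 cells | Timing: 90 min dye loading and 20 min compound exposure, both at room temperature | Measured by: Kinetic FluxOR thallium fluorescence, 10-s 1-Hz baseline, 110-s post-stimulus read | Medium: Assay buffer with matched DMSO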
KCNK3 block = human KCNK3 channel inhibition, primary screen | O14649 | CHO-KCNK3 thallium flux, FluxOR fluorescence; hits give low values | B-score at 10 µM | 340,000 compounds, 0.84% hits | AID 602410;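 active = B-score under library mean minus 4 SD, starting fluorescence ratio at most library mean plus 5 SD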;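 also: more negative B-score means stronger inhibition of thallium flux through KCNK3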
KCNK9 inh = inhibitors of human KCNK9 two-pore domain potassium channel. Q9NPC2. HEK293 KCNK9, FluxOR thallium flux fluorescence; hits give low values. B-score at 10 µM. 310,000 compounds, 1.2% hits. AID 488922;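 active = ratio B-score over 3 SD below the library mean, with starting fluorescence within 5 SD of its mean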;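 also: negative B-score means less thallium flux so channel inhibition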
KCNQ1 inh = human KCNQ1 channel inhibition | 310,000 compounds, 1.3% hits | P51787 | CHO-K1 KCNQ1, FluxOR thallium flux fluorescence; hits give high values | B-score at 10 µM;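 active = compounds whose thallium flux B-score, printed positive for inhibition, exceeds three library SD while starting fluorescence stays within three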;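 also: channel opened by potassium depolarization with thallium stimulus after 20 min compound exposure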
hERG protect = hERG (human) protection from proarrhythmic block; Q12809; CHO-hERG, FluxOR thallium flux, dofetilide IC70 present; activation (rescue from dofetilide block), less the hit threshold, % at 10 µM; 310,000 compounds, 0.51% hits;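 active = activation above the mean of controls blocked by dofetilide plus 5 SD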;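 also: thallium influx through hERG after potassium depolarization seen as dye fluorescence rise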
Of the large screens only hits and unclear results are named; the others gave an inactive call. Hits are enriched below; roughly 3.7% of the tested compounds scored in any of these assays.

C(=C\c1ccccc1)/CSc1nnc(-c2ccccn2)n1Cc1ccco1	Kir21 block -7.9
CNC(=S)N/N=C/C1=CCC2CC1C2(C)C (centres undefined)	none
COc1ccc(CNS(=O)(=O)c2ccc3c(c2)NC(=O)CS3)cc1	none
CS(=O)(=O)N1CCC(C(=O)N2CCN(c3ccc(F)cc3)CC2)CC1	none
COc1ccc(C(=O)C2CCCN(Cc3ccc4nonc4c3)C2)c(OC)c1 (centres undefined)	Kir21 block -5.2
COc1ccc(C(CNC(=O)c2cncc(Br)c2)N(C)C)cc1 (centres undefined)	none
COc1ccccc1C=NN=C(NN=Cc1ccccc1OC)NN=Cc1ccccc1OC	KCNK3 block -11.2 (no result: Kir21 block, KCNQ1 act, KCNK9 inh, KCNQ1 inh, hERG protect)
Cc1cc(-c2nnc(SCC(=O)Nc3cccc(F)c3)n2N)n[nH]1	none
Clc1ccc(OCCOCCN2CCc3ccccc3C2)c(Cl)c1	Kir21 block -15.2
O=C(Nc1cc([N+](=O)[O-])ccc1O)NC1CCS(=O)(=O)C1 (centres undefined)	none (no result: Kir21 block, KCNQ1 act, KCNK9 inh, KCNQ1 inh, hERG protect)
CCOC(=O)c1c(NC(=O)CSc2nnc(-c3ccc(C)cc3)o2)sc(C(C)=O)c1C	KCNK3 block -10 (no result: Kir21 block, KCNQ1 act, KCNK9 inh, KCNQ1 inh, hERG protect)
CC(=O)c1ccc(S(=O)(=O)N2CCN(c3ccccc3F)CC2)cc1	none
Cc1[nH]c2ccccc2c1CCN(Cc1cccnc1)C(=S)Nc1cccc(F)c1	KCNK9 inh -7.5
CC(=O)c1c(O)c(C)c(O)c2c1OC1=CC(=O)C(C(C)=O)C(=O)[C@@]12C (some centres undefined)	KCNQ1 inh 7
Cc1cc(NC(=O)c2cccnc2)ccc1NC(=O)c1cc2ccccc2o1	none
CC1CN(C(=O)CCn2c(=O)oc3ccccc32)CC(C)O1 (centres undefined)	KCNK3 block -9
CSc1ccc(CN2CCCC(CO)(Cc3ccccc3)C2)cc1 (centres undefined)	Kir21 block -4.54
COC(=O)c1cnn2c(C(F)(F)F)cc(-c3ccccc3)nc12	hERG protect 5.2
CCOC(=O)c1c(-c2ccc(C)o2)csc1N	none
COC(=O)COC(=O)c1ccccc1NC(=O)c1ccccc1	none
O=C(COC(=O)C1CCN(S(=O)(=O)c2cccs2)CC1)c1cc2ccccc2o1	KCNK9 inh -7.8
COCCCNC(=O)c1cn(-c2cccc(OC)c2)c(=O)c2ccccc12	none
Cc1cccc(OCC(O)CN2CCNCC2)c1 (centres undefined)	none
CC1(C)SC(=S)N(/N=C/c2ccc(O)cc2)C1N(O)C(=O)Nc1ccc([N+](=O)[O-])cc1 (centres undefined)	KCNQ1 inh 10
Cc1ccc(S(=O)(=O)Nc2cc3c(cc2C#N)OCO3)cc1C(N)=O	none
O=C(NNC(=S)NC(=O)c1ccc(Br)cc1)c1ccc([N+](=O)[O-])cc1	none
CCN1CCN(Cc2c(C)[nH]c3ccc(C(=O)OC)cc3c2=O)CC1	hERG protect 5.6
O=C(NC1CCCC1)c1sc(=S)n2c1[nH]c(=O)c1ccccc12	none
Cc1ccc2nc(-c3ccc(NC(=S)NC(=O)C(C)C)cc3)sc2c1	none
CN1CCN(C2CCCCC2NS(=O)(=O)c2ccccc2)CC1 (centres undefined)	none
Cc1ccc(-n2ncc3c(SCc4ccccc4)ncnc32)cc1	hERG protect 8.6
Cc1ccc(OCCCCNC2CCCC(C)C2C)c(C)c1 (centres undefined)	Kir21 block -7.41, KCNQ1 inh 6
O=C(NCC1COc2ccccc2O1)C1C2C=CC3(CN(Cc4ccccc4Cl)C(=O)C13)O2 (centres undefined)	none
Cc1ccc(C(=O)NC(=S)NNC(=O)COc2ccc([N+](=O)[O-])cc2)cc1	KCNQ1 act 8
O=C(CCNc1ccc(F)cc1)c1cccc([N+](=O)[O-])c1	KCNQ1 inh 6
CCc1ccc(OCC(=O)NC(=S)Nc2cccc(CO)c2)c(Br)c1	none
COc1ccc2oc(=O)cc(-c3cc4cccc(OC)c4o3)c2c1	none
CCCCCSc1nnc2c(n1)OC(c1cccn1C)N(C(C)=O)c1ccccc1-2 (centres undefined)	KCNK9 inh -9.75
Cc1ccc(/C=C/C(=O)c2ccccc2O)cc1	none
CCOC(=O)C1CCCCN1Cc1cn[nH]c1-c1ccc(F)cc1F (centres undefined)	none
COc1cccc(-c2cccc(NC(=O)C3CCN(Cc4cccc(C)n4)CC3)c2)c1	none
Cc1onc(-c2c(Cl)cccc2Cl)c1C(=O)n1nnc2ccccc21	hERG protect 4.8 (no result: KCNK3 block)
O=C(CCc1ccccc1)NNC(=O)Cc1ccccc1	none
CN1/C(=C\C(=O)CSc2nnc(NCc3ccccc3)s2)C(C)(C)c2ccccc21	Kir21 block -9.7
CCOc1ccc(CN(C(=O)c2oc3cc(C)ccc3c2C)C2CCS(=O)(=O)C2)cc1 (centres undefined)	KCNK9 inh -6.7
CC(C)N1CCc2c(sc(NC(=O)c3ccc(S(=O)(=O)N4CCc5ccccc54)cc3)c2C(N)=O)C1	KCNQ1 inh 17
COc1cccc(Oc2ccc(C(F)(F)F)cc2NC(=O)C2=COCCO2)c1	KCNQ1 inh 10
CCN1CCc2c(sc(NC(=O)c3ccc4ccccc4c3)c2C(N)=O)C1	KCNK9 inh -6.8
Cc1ccc(NC(=O)C2CCN(S(=O)(=O)c3ccc4c(c3)OCCO4)CC2)nc1	none
CN(C)CCNC(=S)NC1CCCCC1	none
O=C(CN1CCN(S(=O)(=O)/C=C/c2ccccc2)CC1)Nc1ccccc1N1CCOCC1	none
CCCCC(CC)C(=O)O (centres undefined)	none (no result: Kir21 block, KCNQ1 act, KCNK9 inh, KCNQ1 inh, hERG protect)
Cc1noc(C)c1CSc1nnc(-c2ccccc2)n1N	none
CCOC(=O)c1sc(=NC(=O)/C=C/c2ccccc2)n(C)c1C	KCNQ1 inh 12
Fc1ccc(-n2ncc3c(SCc4cccnc4)ncnc32)cc1	none
NNC(=S)NC1CCCCCCCCCCC1	KCNQ1 inh 8
O=C1Nc2ccc(Cl)cc2[C@@](C#CC2CC2)(C(F)(F)F)O1	KCNK9 inh -8.66 (no result: KCNK3 block)
COc1ccc(C[C@H]2CN3C(=NC[C@@H]3C(C)C)N2C[C@H](C)NC(=O)c2ccc(C)c(Br)c2)cc1	Kir21 block -7.9
O=C(Nc1cccc(C(F)(F)F)c1)C12CC3CC(CC(C3)C1)C2	hERG protect 5.0
CNCc1cc(Br)c(OCC(=O)Nc2ccccc2OC)c(OC)c1	none
COc1ccc(S(=O)(=O)N2CCOC2CNC(=O)C(=O)NCCN2CCOCC2)cc1OC (centres undefined)	none
CCOC(=O)Cn1c(=O)c(C#N)cn(C(C)C)c1=O	none
COc1cc(/C=C2\SC(=O)N(c3ccccc3Cl)C2=O)cc([N+](=O)[O-])c1O	KCNQ1 inh 10
c1ccc2c(c1)oc1c(N3CCOCC3)ncnc12	none
CCC(=O)OCCNc1cc(Sc2nccn2C)c2nonc2c1[N+](=O)[O-]	KCNQ1 inh 7
Cc1ccc(-c2[nH]ncc2/C=N/n2c(COc3ccccc3)nc3ccccc3c2=O)cc1	none
CN(CC(=O)Nc1ccc(N2CCOCC2)cc1)C(=O)c1cc2c(s1)CCCC2	none (no result: Kir21 block, KCNQ1 act, KCNK9 inh, KCNQ1 inh, hERG protect)
